For 11 compounds, MIC and CMC results are on record in ChEMBL document CHEMBL4004832, “Synthesis, surfactant properties and antimicrobial activities of methyl glycopyranoside ethers” (2017).

In one assay the test system is Escherichia coli. The assay is described as follows: Antibacterial activity against Escherichia coli ATCC 8739 after 18 hrs by broth microdilution assay. Format: functional. As to conditions: ATCC 8739, 18 h. (In general: In broth dilution the organism is exposed to a series of concentrations in liquid medium.)
Assay [1] deals with Listeria monocytogenes. Kind of assay: Antibacterial activity against Listeria monocytogenes CIP 103575 after 18 hrs by broth microdilution assay. The following applies: CIP 103575, 18 h. The assay is classed as functional. The method, boiled down:
(§1)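 Broth MIC testing on Gram-positive strains followed CLSI M100-S17 recommendations. […] Values are in mmol/L. Amoxicillin was the control for Listeria and Enterococcus strains and oxacillin for S. aureus strains.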

The nature of assay [2]: Surfactant property of the compound in water assessed as critical micelle concentration or minimal hydrotropic concentration by platinum rod based tensiometric method. In outline:
(§2)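 Surface tension of aqueous solutions was measured by a rod method based on the Wilhelmy plate. Water was progressively concentrated with a stock surfactant solution at constant volume. At each concentration, readings continued until stable (SD of the last 5 values 0.2 mN/m). MHC or CMC and the plateau γsat were taken from the tension vs concentration curves.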

The test system of the next assay is Pseudomonas aeruginosa. Kind of assay: Antibacterial activity against Pseudomonas aeruginosa ATCC 27853 after 18 hrs by broth microdilution assay. The assay is classed as functional. As to conditions: ATCC 27853, 18 h.
In assay [3] the test system is Enterococcus faecalis. The assay is described as follows: Antibacterial activity against Enterococcus faecalis ATCC 29212 after 18 hrs by broth microdilution assay. Format: functional. As to conditions: ATCC 29212, 18 h. In outline:
as §1

Assay [4] relates to Staphylococcus aureus. Kind of assay: Antibacterial activity against Staphylococcus aureus ATCC 29213 after 18 hrs by broth microdilution assay. The following applies: ATCC 29213, 18 h. The assay is classed as functional. In outline:
as §1

The test system of assay [5] is Listeria monocytogenes. Kind of assay: Antibacterial activity against Listeria monocytogenes isolate 015170199001 after 18 hrs by broth microdilution assay. The assay is classed as functional. As to conditions: isolate 015170199001, 18 h. The method, boiled down:
as §1

In assay [6] the test system is Enterococcus faecalis. Kind of assay: Antibacterial activity against Enterococcus faecalis isolate 015206179901 after 18 hrs by broth microdilution assay. The assay is classed as functional. The following applies: isolate 015206179901, 18 h. In outline: as §1
In assay [7] the test system is Enterococcus faecium. Kind of assay: Antibacterial activity against Enterococcus faecium isolate 015205731401 after 18 hrs by broth microdilution assay. Format: functional. The following applies: isolate 015205731401, 18 h. The method, boiled down:
as §1

Assay [8] has as its system Enterococcus faecium. Kind of assay: Antibacterial activity against […] Enterococcus faecium isolate 0151850763 after 18 hrs by broth microdilution assay. Format: functional. The following applies: isolate 0151850763, 18 h. In outline: (§3)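 Enterococcus faecium strains (reference, clinical isolates, VanA isolate) tested by MIC following CLSI recommendations (M100-S17), with amoxicillin as control. […] Values are expressed in mmol/L.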

In assay [9] the test system is Enterococcus faecium. Kind of assay: Antibacterial activity against Enterococcus faecium isolate 015205261801 after 18 hrs by broth microdilution assay. The assay is classed as functional. The following applies: isolate 015205261801, 18 h. The method, boiled down:
as §3

In assay [10] the test system is Enterococcus faecium. Kind of assay: Antibacterial activity against Enterococcus faecium CIP 103510 after 18 hrs by broth microdilution assay. Format: functional. The following applies: CIP 103510, 18 h. In outline: as §3
The test system of assay [11] is Listeria monocytogenes. Kind of assay: Antibacterial activity against Listeria monocytogenes isolate 015189074801 after 18 hrs by broth microdilution assay. Format: functional. As to conditions: isolate 015189074801, 18 h. The method, boiled down: as §1
For assay [12], the system named is Listeria monocytogenes. Kind of assay: Antibacterial activity against Listeria monocytogenes isolate 015181840701 after 18 hrs by broth microdilution assay. The assay is classed as functional. The following applies: isolate 015181840701, 18 h. The method, boiled down: as §1
Assay [13] is described as follows: Surfactant property of the compound in aqueous solution assessed as critical micelle concentration or minimal hydrotropic concentration. The method, boiled down:
as §2

The subject of assay [14] is Staphylococcus aureus. Kind of assay: Antibacterial activity against Staphylococcus aureus ATCC 25923 after 18 hrs by broth microdilution assay. Format: functional. The following applies: ATCC 25923, 18 h. In outline:
(§4)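 Staphylococcus aureus reference strains and methicillin- and daptomycin-resistant isolates tested by MIC according to CLSI guidance (M100-S17), with oxacillin as control. The endpoint is the lowest concentration with no growth in all replicates versus a negative control at 18 h. Values are reported in mmol/L.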

The subject of assay [15] is Staphylococcus aureus. Kind of assay: Antibacterial activity against methicillin-resistant Staphylococcus aureus isolate HT 2006-1004 after 18 hrs by broth microdilution assay. The assay is classed as functional. As to conditions: isolate HT 2006-1004, 18 h. The method, boiled down: as §4
In assay [16] the test system is Staphylococcus aureus. Kind of assay: Antibacterial activity against methicillin-resistant Staphylococcus aureus LAC USA300 after 18 hrs by broth microdilution assay. The assay is classed as functional. In outline: as §4
Assay [17] has as its system Staphylococcus aureus. Kind of assay: Antibacterial activity against daptomycin-resistant Staphylococcus aureus isolate ST 2014-1288 after 18 hrs by broth microdilution assay. Format: functional. The following applies: isolate ST 2014-1288, 18 h. In outline: as §4
Assay [18] concerns Staphylococcus aureus. Kind of assay: Antibacterial activity against methicillin-resistant Staphylococcus aureus isolate HT 2002-0417 after 18 hrs by broth microdilution assay. As to conditions: isolate HT 2002-0417, 18 h. Format: functional. In outline: as §4
Assay [19] relates to Staphylococcus aureus. The assay is described as follows: Antibacterial activity against methicillin-resistant Staphylococcus aureus Mu3 after 18 hrs by broth microdilution assay. The assay is classed as functional. The following applies: Mu3, 18 h. In outline: as §4
For assay [20], the system named is Staphylococcus aureus. Kind of assay: Antibacterial activity against daptomycin-resistant Staphylococcus aureus isolate ST 2015-0188 after 18 hrs by broth microdilution assay. As to conditions: isolate ST 2015-0188, 18 h. The assay is classed as functional. In outline:
as §4

Assay [21] has as its system Staphylococcus aureus. Kind of assay: Antibacterial activity against methicillin-resistant Staphylococcus aureus isolate LY 1999-0053 after 18 hrs by broth microdilution assay. The assay is classed as functional. As to conditions: isolate LY 1999-0053, 18 h. The method, boiled down: as §4
Assay [22] concerns Staphylococcus aureus. The assay is described as follows: Antibacterial activity against daptomycin-resistant Staphylococcus aureus isolate ST 2015-0989 after 18 hrs by broth microdilution assay. The following applies: isolate ST 2015-0989, 18 h. The assay is classed as functional. The method, boiled down:
as §4

Assay [23] concerns Staphylococcus aureus. Kind of assay: Antibacterial activity against methicillin-resistant Staphylococcus aureus isolate HT 2004-0012 after 18 hrs by broth microdilution assay. Format: functional. As to conditions: isolate HT 2004-0012, 18 h. In outline: as §4

As a reminder, the MIC is the smallest concentration in the dilution series that meets the test's criterion for growth inhibition. Read a low MIC as greater potency.

Structures are written as SMILES. Values after ≈ are worked out from the molar mass of the structure shown.

For `CCCC[C@@H]1OC[C@H]2O[C@H](OC)[C@H](O)[C@@H](O)[C@@H]2O1`, the minimal inhibitory concentration (MIC) in the assay on Escherichia coli, with Listeria monocytogenes [1], with Pseudomonas aeruginosa, in the assay with Enterococcus faecalis [3] and with Staphylococcus aureus [4] was more than 4000 µM throughout. In addition, in [2], the CMC is 82 mmol/L.

With `CCCCCOC[C@H]1O[C@H](OC)[C@H](O)[C@@H](O)[C@@H]1O`, the MIC in the assay with Escherichia coli, against Listeria monocytogenes [1], against Pseudomonas aeruginosa, in the assay with Enterococcus faecalis [3] and against Staphylococcus aureus [4] was more than 4000 µM in each case. Moreover, in [2], the CMC came out at 35 mmol/L.

Take `CCCCCCCCC[C@@H]1OC[C@H]2O[C@H](OC)[C@H](O)[C@@H](O)[C@@H]2O1`: in assay [2], the CMC amounted to 0.15 mmol/L.

For the compound `CC1(C)S[C@@H]2[C@H](NC(=O)[C@H](N)c3ccc(O)cc3)C(=O)N2[C@H]1C(=O)O` [AMOXICILLIN], the MIC came to 4 µM (≈ 1.46 µg/mL) in the assay with Listeria monocytogenes [5]; 2 µM (≈ 0.731 µg/mL) against Listeria monocytogenes [1]; 2 µM (≈ 0.731 µg/mL) against Enterococcus faecalis [6]; 250 µM (≈ 91.4 µg/mL) in the assay with Enterococcus faecium [7]; 500 µM (≈ 183 µg/mL) against Enterococcus faecium [8]; 250 µM (≈ 91.4 µg/mL) against Enterococcus faecium [9]. Further, the minimum inhibitory concentration (MIC) against Enterococcus faecalis [3] is 2 µM (≈ 0.731 µg/mL); in the assay on Enterococcus faecium [10], 60 µM (≈ 21.9 µg/mL); against Listeria monocytogenes [11], 2 µM (≈ 0.731 µg/mL); with Listeria monocytogenes [12] it was 2 µM (≈ 0.731 µg/mL).

For the compound `CCCCCCCCCCCCO[C@@H]1O[C@H](CO)[C@@H](O)[C@H](O)[C@H]1O`, the CMC in assay [13] was 0.19 mmol/L.

Consider `CCCCCCCCCCCCO[C@@H]1O[C@H](CO)C(O[C@H]2O[C@H](CO)[C@@H](O)[C@H](O)[C@H]2O)[C@H](O)[C@H]1O` (single isomer, unassigned), for which the CMC in assay [13] came to 0.2 mmol/L.

As for `CCCCCCCCCCCCO[C@H]1O[C@H](CO)C(O[C@H]2O[C@H](CO)[C@@H](O)[C@H](O)[C@H]2O)[C@H](O)[C@H]1O` (single isomer, unassigned), the CMC in assay [13] came out at 0.15 mmol/L.

Take `Cc1onc(-c2ccccc2)c1C(=O)N[C@@H]1C(=O)N2[C@@H]1SC(C)(C)[C@@H]2C(=O)O` [OXACILLIN]: the minimal inhibitory concentration (MIC) against Staphylococcus aureus [14] came to 50 µM (≈ 20.1 µg/mL); against Staphylococcus aureus [15], 320 µM (≈ 128 µg/mL); against Staphylococcus aureus [16] it was 160 µM (≈ 64.2 µg/mL); in the assay with Staphylococcus aureus [17], 160 µM (≈ 64.2 µg/mL); against Staphylococcus aureus [18], 160 µM (≈ 64.2 µg/mL); against Staphylococcus aureus [19] it was 640 µM (≈ 257 µg/mL). The minimum inhibitory concentration (MIC) with Staphylococcus aureus [20] came to 160 µM (≈ 64.2 µg/mL); in the assay on Staphylococcus aureus [4], 1 µM (≈ 0.401 µg/mL); in the assay on Staphylococcus aureus [21] it was 160 µM (≈ 64.2 µg/mL); in the assay on Staphylococcus aureus [22], 320 µM (≈ 128 µg/mL); with Staphylococcus aureus [23], 80 µM (≈ 32.1 µg/mL).

Regarding `CCCCC[C@@H]1OC[C@H]2O[C@H](OC)[C@H](O)[C@@H](O)[C@@H]2O1`, the minimum inhibitory concentration (MIC) against Escherichia coli, in the assay on Listeria monocytogenes [1], in the assay with Pseudomonas aeruginosa, against Enterococcus faecalis [3] and with Staphylococcus aureus [4] was more than 4000 µM in each case. Besides, in assay [2], the CMC was determined as 6.5 mmol/L.

For `CCCCCCCCCCCCO[C@H]1[C@H](OC)O[C@@H](C)[C@H](O)[C@H]1O`, the MIC was 90 µM (≈ 31.2 µg/mL) against Staphylococcus aureus [14]; 90 µM (≈ 31.2 µg/mL) with Staphylococcus aureus [15]; 90 µM (≈ 31.2 µg/mL) with Listeria monocytogenes [5]; 90 µM (≈ 31.2 µg/mL) with Listeria monocytogenes [1]; 90 µM (≈ 31.2 µg/mL) against Staphylococcus aureus [16]; 50 µM (≈ 17.3 µg/mL) against Enterococcus faecalis [6]. The MIC in the assay with Staphylococcus aureus [17] is 90 µM (≈ 31.2 µg/mL); in the assay on Enterococcus faecium [7] it was 20 µM (≈ 6.93 µg/mL); in the assay on Enterococcus faecium [8], 50 µM (≈ 17.3 µg/mL); with Enterococcus faecium [9], 50 µM (≈ 17.3 µg/mL); in the assay with Staphylococcus aureus [18], 90 µM (≈ 31.2 µg/mL); in the assay with Enterococcus faecalis [3] it was 50 µM (≈ 17.3 µg/mL). Also, the MIC with Enterococcus faecium [10] came out at 50 µM (≈ 17.3 µg/mL); in the assay on Listeria monocytogenes [11], 90 µM (≈ 31.2 µg/mL); with Staphylococcus aureus [19], 180 µM (≈ 62.4 µg/mL); in the assay with Staphylococcus aureus [20] it was 180 µM (≈ 62.4 µg/mL); in the assay with Staphylococcus aureus [4] it was 50 µM (≈ 17.3 µg/mL); against Staphylococcus aureus [21], 90 µM (≈ 31.2 µg/mL). The MIC came to 180 µM (≈ 62.4 µg/mL) against Staphylococcus aureus [22], 90 µM (≈ 31.2 µg/mL) in the assay with Listeria monocytogenes [12] and 50 µM (≈ 17.3 µg/mL) against Staphylococcus aureus [23].

Consider `CCCCCCC[C@@H]1OC[C@H]2O[C@H](OC)[C@H](O)[C@@H](O)[C@@H]2O1`, for which the minimum inhibitory concentration (MIC) against Escherichia coli is more than 4000 µM; against Listeria monocytogenes [1], 2000 µM (≈ 609 µg/mL); with Pseudomonas aeruginosa, more than 4000 µM; against Enterococcus faecalis [3], more than 4000 µM; with Staphylococcus aureus [4] it was more than 4000 µM. Further, in [2], the CMC turned out to be 2.5 mmol/L.
